Measured values reported in ChEMBL document CHEMBL1926535, “Novel pyridopyrazine and pyrimidothiazine derivatives as FtsZ inhibitors” (Bioorg Med Chem, 2011).
≈ marks a conversion by molar mass, not a printed value.

Key:
[1] = Inhibition of purified bovine tubulin polymerization by light scattering assay; set-up: species or system Bos taurus
How it was run: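 Tubulin polymerization assay. IC50 is the concentration that inhibits polymerization by 50%. Each compound was analyzed at least three times, reported as mean ± standard deviation.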

[2] = test system: Mycobacterium tuberculosis; assay: Antituberculosis activity against Mycobacterium tuberculosis H37Rv ATCC 27294 after 7 days using alamar blue assay; type: functional; conditions: 168 h
How it was run: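 Strain H37Rv growth measured over a 10-point dose-response curve. IC90, the concentration inhibiting bacterial growth by 90%, is extrapolated from the curve.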

[3] = test system: Vero; assay: Cytotoxicity against african green monkey Vero cells after 72 hrs by celltiter-glo assay; type: cell-based; conditions: chlorocebus sabaeus
How it was run: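 Vero cells grown in culture with compound across a 10-point dose-response curve. CC50 is extrapolated as the concentration that inhibits cell growth by 50%. Each compound was assayed at least three times.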

[4] = molecular target: T1, Cell division protein FtsZ (Mycobacterium tuberculosis, UniProt P9WN95); assay: Inhibition of Mycobacterium tuberculosis FtsZ polymerization expressed in Escherichia coli by light scattering assay
T1 sequence (P9WN95 whole entry): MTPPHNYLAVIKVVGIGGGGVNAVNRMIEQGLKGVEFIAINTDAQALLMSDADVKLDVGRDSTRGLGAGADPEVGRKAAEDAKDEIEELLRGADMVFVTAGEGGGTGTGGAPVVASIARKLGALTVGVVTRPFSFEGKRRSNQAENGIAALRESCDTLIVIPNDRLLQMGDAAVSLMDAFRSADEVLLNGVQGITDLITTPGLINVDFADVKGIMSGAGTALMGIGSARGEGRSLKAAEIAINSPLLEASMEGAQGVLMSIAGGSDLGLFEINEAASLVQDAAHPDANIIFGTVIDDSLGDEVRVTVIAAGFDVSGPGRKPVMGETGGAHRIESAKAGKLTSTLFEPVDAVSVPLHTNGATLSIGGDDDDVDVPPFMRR
How it was run: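 Mtb FtsZ polymerization assay with each compound run at least three times. IC50 is the concentration that inhibits polymerization by 50%, reported as mean ± standard deviation.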

[5] = test system: Mycobacterium tuberculosis; assay: Antituberculosis activity against Mycobacterium tuberculosis H37Ra ATCC 25177 after 6 days using alamar blue dye by broth microdilution assay; type: functional; conditions: H37Ra ATCC 25177, 144 h
How it was run: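 Strain H37Ra in a colorimetric Alamar blue broth microdilution assay using duplicate two-fold serial dilutions of drug.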

[6] = species: Bos taurus; assay: Inhibition of purified bovine tubulin polymerization at 100 uM by light scattering assay
[7] = molecular target: T2, Cell division protein FtsZ (Mycobacterium tuberculosis) (UniProt P9WN95); assay: Inhibition of Mycobacterium tuberculosis FtsZ polymerization expressed in Escherichia coli at 100 uM by light scattering assay
T2 sequence (whole entry): T1 sequence (P9WN95 whole entry)

[8] = test system: Mycobacterium tuberculosis; assay: Antitubercular activity against Mycobacterium tuberculosis infected in interferon-gamma-gene-disrupted C57BL/6 mouse model assessed as reduction in bacterial load in spleen at 10 mg/kg, po administered daily; type: functional
How it was run: (§1)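 Interferon-γ gene-disrupted C57BL/6 (GKO) mice infected with M. tuberculosis. Compound given at 10 mg/kg in 0.5% methyl cellulose by daily gavage for 9 days. Read-out is the reduction in bacterial load (Log10 CFU) in lungs or spleen versus untreated controls, with significance judged by P value (0.05 threshold).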

[9] = test system: Mus musculus; assay: Toxicity in C57BL/6 mouse model assessed as adverse event at 30 mg/kg administered via gavage; type: organism-based; set-up: dose 30 mg/kg; conditions: in vivo, po
How it was run: (§2)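 Acute maximum tolerated dose study in C57BL/6 mice. Escalating oral gavage doses up to 300 mg/kg were given daily for 3 days, formulated in 0.5% methyl cellulose. Dosage was scaled back if mortality or adverse effects were observed.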

[10] = test system: Mus musculus; assay: Toxicity in C57BL/6 mouse model assessed as lethality at 300 mg/kg administered via gavage; type: organism-based; set-up: dose 300 mg/kg; conditions: in vivo, po
How it was run: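 Acute maximum tolerated dose study in C57BL/6 mice. Escalating doses up to 300 mg/kg were given daily for 3 days by gavage in 0.5% methyl cellulose, and doses were scaled back if mortality or adverse effects appeared.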

[11] = test system: Mycobacterium tuberculosis; assay: Antitubercular activity against Mycobacterium tuberculosis infected in interferon-gamma-gene-disrupted C57BL/6 mouse model assessed as reduction in bacterial load in lung at 10 mg/kg, po administered daily; type: functional; how it was run: as §1
[12] = test system: Mus musculus; assay: Toxicity in C57BL/6 mouse model assessed as adverse event at 100 mg/kg administered via gavage; type: organism-based; set-up: dose 100 mg/kg; conditions: in vivo, po; how it was run: as §2
[13] = test system: Mycobacterium tuberculosis; assay: Antitubercular activity against Mycobacterium tuberculosis infected in interferon-gamma-gene-disrupted C57BL/6 mouse model assessed as reduction in bacterial load in lung at 10 mg/kg, po administered daily measured after 9 days; type: functional; how it was run: as §1
[14] = test system: Mycobacterium tuberculosis; assay: Antitubercular activity against Mycobacterium tuberculosis infected in interferon-gamma-gene-disrupted C57BL/6 mouse model assessed as reduction in bacterial load in spleen at 10 mg/kg, po administered daily measured after 9 days; type: functional; how it was run: as §1

| SMILES | IC50 [1] [µM] | IC90 [2] [µM] | CC50 [3] [µM] | IC50 [4] [µM] | MIC [5] [µM] | inhibition [6] [%] | inhibition [7] [%] | log10cfu [8] | Activity [9] | Activity [10] | log10cfu [11] | Activity [12] | log10cfu [13] | log10cfu [14] |
| --- | --- | --- | --- | --- | --- | --- | --- | --- | --- | --- | --- | --- | --- | --- |
| CCOC(=O)Nc1cc(NCCN(CC)CC)c2nc(-c3cccs3)c(-c3cccs3)nc2n1 | > 100 | 0.92 | 6.3 | 21 | ≤ 7.9 |  |  |  |  |  |  |  |  |  |
| CCOC(=O)Nc1nc(NC(C)CCCN(CC)CC)c2nc(-c3ccccc3)c(-c3ccccc3)nc2n1 (stereo not given) |  | 1.9 |  | 38.1 | 3.8 (≈ 2.01 µg/mL) | 24 |  |  |  |  |  |  |  |  |
| CCOC(=O)Nc1cc(NCCCCN(CC)CC)c2nc(-c3ccccc3)c(-c3ccccc3)nc2n1 |  | < 0.19 | 1.8 | 52 | 0.24 (≈ 0.123 µg/mL) | 40 |  |  |  |  |  |  |  |  |
| CCOC(=O)Nc1cc(NCCN(C)C)c2nc(-c3ccccc3)c(-c3ccccc3)nc2n1 | > 100 | < 0.19 | 0.7 | 54.6 | ≤ 7.6 |  |  |  |  |  |  |  |  |  |
| CCOC(=O)Nc1cc(NCCCCN(CC)CC)c2nc(-c3cccs3)c(-c3cccs3)nc2n1 | > 100 | > 100 | > 40 |  | 0.23 (≈ 0.121 µg/mL) |  | 64 |  |  |  |  |  |  |  |
| CCN(CC)CCCC(C)Nc1cc(N)nc2nc(-c3cccs3)c(-c3cccs3)nc12 (stereo not given) | > 100 | 4.1 | 5.9 | 29.5 | 17 (≈ 7.93 µg/mL) |  |  |  |  |  |  |  |  |  |
| CCOC(=O)Nc1nc(NC(C)CCCN(CC)CC)c2c(n1)SC(c1ccccc1)C(c1ccccc1)=N2 (stereo not given) | > 100 | 21.7 | > 40 | 46 | 49 (≈ 26.8 µg/mL) |  |  |  |  |  |  |  |  |  |
| CCOC(=O)Nc1cc(NC(C)CCCN(CC)CC)c2nc(-c3ccccn3)c(-c3ccccn3)nc2n1 (stereo not given) | > 100 | > 100 | > 40 | 45.7 | 54 (≈ 28.5 µg/mL) |  |  |  |  |  |  |  |  |  |
| CCOC(=O)Nc1cc(NC(C)CCCN(CC)CC)c2nc(-c3ccccc3)c(-c3ccccc3)nc2n1 (stereo not given) | > 100 | < 0.19 |  | 34.2 | 0.47 (≈ 0.248 µg/mL) |  |  | 0.5 | Toxic | Toxic | 0.86 | Toxic |  |  |
| CCOC(=O)Nc1cc(NC(C)CCCN(CC)CC)c2nc(-c3cccs3)c(-c3cccs3)nc2n1 (stereo not given) | > 100 | < 0.19 | > 40 | 34.3 | 0.43 (≈ 0.232 µg/mL) |  |  |  |  |  |  |  | 0.51 | 0.58 |
| CCOC(=O)Nc1cc(NCCN(CC)CC)c2nc(-c3ccco3)c(-c3ccco3)nc2n1 | > 100 | > 100 | 5.5 | 34.8 | 8.7 (≈ 4.04 µg/mL) |  |  |  |  |  |  |  |  |  |
| CCOC(=O)Nc1cc(NC(C)CCCN(CC)CC)c2nc(CC)c(CC)nc2n1 (stereo not given) | > 100 | > 50 | > 40 | > 100 | > 290 |  |  |  |  |  |  |  |  |  |
| CCOC(=O)Nc1cc(NC(C)CCCN(CC)CC)c2nc(C)c(C)nc2n1 (stereo not given) | > 100 | > 100 | > 40 | > 100 | > 290 |  |  |  |  |  |  |  |  |  |
| CCOC(=O)Nc1cc(NCCN(C)C)c2nc(-c3cccs3)c(-c3cccs3)nc2n1 | > 100 | < 0.19 | 1.6 | 27.3 | 1.1 (≈ 0.515 µg/mL) |  |  |  |  |  |  |  |  |  |
| CCOC(=O)Nc1cc(NCCCCN(CC)CC)c2nc(-c3ccco3)c(-c3ccco3)nc2n1 | 41 | > 100 | > 40 | 16.4 | 3.6 (≈ 1.77 µg/mL) |  |  |  |  |  |  |  |  |  |
| CCOC(=O)Nc1cc(NCCN(CC)CC)c2nc(-c3ccccc3)c(-c3ccccc3)nc2n1 | > 100 | 0.38 | 2.7 |  | 1.7 (≈ 0.824 µg/mL) |  | 59 |  |  |  |  |  |  |  |
| CCN(CC)CCCC(C)Nc1cc(N)nc2nc(-c3ccco3)c(-c3ccco3)nc12 (stereo not given) | > 100 | > 100 | 14 | 18.6 | 150 (≈ 65.2 µg/mL) |  |  |  |  |  |  |  |  |  |
| CCOC(=O)Nc1cc(NC(C)CCCN(CC)CC)c2nc(-c3ccco3)c(-c3ccco3)nc2n1 (stereo not given) | > 100 | 7 | > 40 | 26.8 | 3.6 (≈ 1.82 µg/mL) |  |  |  |  |  |  |  |  |  |
| CCOC(=O)Nc1nc(NCCCCN(CC)CC)c2c(n1)SC(c1ccccc1)C(c1ccccc1)=N2 (stereo not given) | 69.7 | 18 | > 40 | 46.2 | 52 (≈ 27.7 µg/mL) |  |  |  |  |  |  |  |  |  |
| CCOC(=O)Nc1cc(NCCN(C)C)c2nc(-c3ccco3)c(-c3ccco3)nc2n1 | > 100 | 29 | 37 | 34.1 | ≤ 7 |  |  |  |  |  |  |  |  |  |
